This excerpt belongs to a sample that is enriched for hits.
ABCB6 inh 2 – ABCB6 transporter inhibitors, primary screen, K562-ABCB6 cells, flow cytometry, MLPCN library. K562-ABCB6 porphyrin accumulation, 1 h; active compounds read low. ATP-binding cassette sub-family B member 6 (Homo sapiens), Q9NP58. AID 602162, 2011. fluorescence ratio to DMSO, % at 10 µM. 0.19% of 360,000 active;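 active = fluorescence ratio to DMSO below 75%, the collection mean minus 3 SD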;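 also: signal is porphyrin accumulated inside mitochondria; 100% equals median channel fluorescence of DMSO control wells; lower ratio means ABCB6 inhibition with less porphyrin fluorescence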
Target sequence (Q9NP58 whole entry, looked up): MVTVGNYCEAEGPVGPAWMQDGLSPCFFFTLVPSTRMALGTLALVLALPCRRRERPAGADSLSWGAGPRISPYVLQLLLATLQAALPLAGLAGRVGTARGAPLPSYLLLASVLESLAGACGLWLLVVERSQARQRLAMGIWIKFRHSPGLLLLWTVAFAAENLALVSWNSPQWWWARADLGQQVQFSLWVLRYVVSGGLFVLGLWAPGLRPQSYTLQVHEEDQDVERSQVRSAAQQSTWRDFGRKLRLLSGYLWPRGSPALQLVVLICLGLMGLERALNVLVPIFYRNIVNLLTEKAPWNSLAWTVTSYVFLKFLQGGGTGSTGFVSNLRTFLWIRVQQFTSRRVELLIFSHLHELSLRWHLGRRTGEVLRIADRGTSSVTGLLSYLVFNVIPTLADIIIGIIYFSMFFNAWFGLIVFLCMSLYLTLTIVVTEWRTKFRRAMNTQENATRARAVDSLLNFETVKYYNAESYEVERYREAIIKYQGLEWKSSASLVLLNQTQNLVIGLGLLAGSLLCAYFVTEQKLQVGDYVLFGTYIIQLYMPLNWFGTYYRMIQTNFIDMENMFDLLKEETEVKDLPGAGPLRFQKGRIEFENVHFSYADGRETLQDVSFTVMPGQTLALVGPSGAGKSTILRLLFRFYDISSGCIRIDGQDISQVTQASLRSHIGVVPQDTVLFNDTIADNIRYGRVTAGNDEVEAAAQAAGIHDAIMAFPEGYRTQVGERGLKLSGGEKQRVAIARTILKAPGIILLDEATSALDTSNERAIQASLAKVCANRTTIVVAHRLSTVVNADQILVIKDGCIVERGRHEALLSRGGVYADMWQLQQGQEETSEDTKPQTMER
Myeloid diff MLP – induction of myeloid progenitor differentiation, primary screen, cell-based, flow cytometry, MLPCN library. ER-HoxA9 myeloid progenitors, lysozyme-GFP differentiation. calls only at 10 µM. AID 624256, 2012. 1% of 360,000 active;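 active = normalized GFP-positive differentiation at or above the plate's own cutoff, the solvent-only control mean plus 3 SD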;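 also: cells exposed to compound for four days before flow analysis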
Xi reactivation – activators of inactive X chromosome reactivation, primary screen, imaging, XiGFP fibroblasts, GFP high-content imaging, set 2. 0.055% of 360,000 active. activation, % at 7.58 µM. AID 743238, 2013. XiGFP mouse fibroblasts, % GFP-positive cells imaging, 3 d; cells co-treated with 5-aza-dC sensitizer; scaled so ellipticine positive control = 100%;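 active = mean normalized replicate activation at least 10% and every replicate at or above 10%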;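 also: 0% = median of on-plate neutral control wells and 100% = ellipticine 6 µM median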
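Schedule: 3 d treatment, 15 min room-temperature fixation; system: 68-5-11 XiGFP fibroblast line; buffer or medium: DMEM plus 5-aza-dC sensitizer; control set: ellipticine 6 µM positive control; compound: one concentration, pinned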
* = called active by the depositor; i = inactive; ? = inconclusive; / = not tested or not shown; + = active, no number; ! = a repeat was not active.

SMILES	ABCB6 inh 2	Myeloid diff MLP	Xi reactivation
C[C@@H]1CCCCO[C@@H](CN(C)Cc2ccc3c(c2)OCO3)[C@H](C)CN([C@H](C)CO)C(=O)c2cc(NC(=O)Nc3cccc4ccccc34)ccc2O1	/	/	0
O=C(C[C@H]1CC[C@H](NC(=O)CN2CCOCC2)[C@H](CO)O1)NCc1cccc(F)c1	/	/	0
O=[N+]([O-])c1ccc(-c2ccc(/C=N/Nc3nc(NCc4ccccc4)nc(N4CCOCC4)n3)o2)cc1	206	+	?
CC[n+]1c(/C=C/C=C/N(C(C)=O)c2ccccc2)sc2cc(OC)ccc21	/	/	52*
O=C(Cc1cccnc1)N[C@H]1CC[C@@H](CCNS(=O)(=O)c2ccccc2Cl)O[C@H]1CO	/	/	0
C[C@H](CO)N1C[C@H](C)[C@H](CN(C)C(=O)Nc2ccccc2)Oc2c(NC(=O)c3ccc(-c4nccs4)cc3)cccc2C1=O	/	/	0
CNC[C@@H]1OCCCC[C@@H](C)Oc2ccc(NC(=O)Nc3ccccc3)cc2C(=O)N([C@@H](C)CO)C[C@H]1C	/	/	-1
Cc1noc(C)c1S(=O)(=O)Nc1ccc2c(c1)C(=O)N([C@H](C)CO)C[C@@H](C)[C@H](CN(C)C)OCCCC[C@@H](C)O2	/	/	0
COc1cc(C=C2C(=O)c3ccccc3C2=O)cc(OC)c1	94	+	?
CN1CCc2c(sc3c2C(=O)NC(c2ccc(-c4ccc(Cl)cc4)o2)N3)C1 (stereo not given)	111	+	0
C[C@@H]1CCCCO[C@@H](CN(C)S(C)(=O)=O)[C@H](C)CN([C@@H](C)CO)C(=O)c2cc(NC(=O)Cc3ccccc3)ccc2O1	/	/	-1
Cc1noc(C)c1NC(=O)Nc1cccc2c1O[C@H](CN(C)S(=O)(=O)c1cn(C)cn1)[C@H](C)CN([C@@H](C)CO)C2=O	/	/	0
C[C@H](CO)N1C[C@H](C)[C@H](CN(C)C(=O)NC2CCCCC2)Oc2ccc(N(C)C)cc2C1=O	/	/	0
CCn1c(SCC(=O)N2CCN(c3ccc(Cl)cc3)CC2)nc2ccccc2c1=O	94	i	/
O=C(C[C@H]1C=C[C@@H](NC(=O)c2cccnc2)[C@H](CO)O1)NCCN1CCCCC1	/	/	0
Cc1cnc(C(=O)OCC(=O)NC23CC4CC(CC(C4)C2)C3)cn1	97	i	/
CO[C@H](CN(C)C(=O)Nc1ccc(C(F)(F)F)cc1)[C@H](C)CN(Cc1ccccc1Cl)[C@@H](C)CO	/	/	0
O=C(CCN1CCCCC1)N[C@H]1CC[C@H](CCn2cc(-c3ccccc3)nn2)O[C@@H]1CO	/	/	0
C[C@H]1CN([C@@H](C)CO)C(=O)c2cc(-c3ccc(C#N)cc3)cnc2O[C@@H]1CN(C)C(=O)Nc1ccc(F)cc1	/	/	-1
COc1cc(C(=O)Oc2c(CN3CCOCC3)cc(Cl)c3cccnc23)cc(OC)c1OC	97	+	/
CCCC/C=C/C(NC(=O)CCc1ccccc1)c1ccccc1 (stereo not given)	98	+	1
Cc1ccc(S(=O)(=O)N(C)C[C@H]2OCCCC[C@@H](C)Oc3ccc(NS(=O)(=O)c4ccccc4)cc3C(=O)N([C@H](C)CO)C[C@H]2C)cc1	/	/	0
C[C@H]1CN([C@@H](C)CO)C(=O)c2cc(NS(=O)(=O)c3ccc(Cl)cc3)ccc2O[C@H]1CN(C)S(=O)(=O)c1cccs1	/	/	0
C[C@H](CO)N1C[C@H](C)[C@@H](CN(C)C(=O)c2ccncc2)Oc2ncc(C#C[C@@H](C)O)cc2C1=O	/	/	1
Cc1c(N=C/C=C2/N(C)c3ccccc3C2(C)C)c(=O)n(-c2ccccc2)n1C	95	+!	0
SMILES	ABCB6 inh 2	Myeloid diff MLP	Xi reactivation
S=c1nc(Cc2ccc(Cl)cc2)[nH]c2ccccc12	100	i	0
COc1nc(N/N=C/c2ccc(-c3ccccc3[N+](=O)[O-])o2)nc(N2CCOCC2)n1	100	i	0
CCn1c(-c2ccccc2)csc1=Nc1ccc(O)cc1	103	+	0
CC(=O)C(Cc1ccc(Cl)nc1)(Cc1ccc(Cl)nc1)C(C)=O	95	+	0
C#CCOCCOCCOCCNc1nc(N2CCN(C(=O)CCCCCCCCCCNC(=O)[C@H](CO)n3cc(CCCSC)nn3)CC2)nc(N2CCN(C(=O)CCCCCCCCCCNC(=O)[C@H](CO)n3cc(CCCSC)nn3)CC2)n1	74*	i	0
O=C(/C=C/c1cccs1)c1cc(Cl)ccc1O	101	i	0
COCC(=O)N1C[C@@H](C)[C@H](OC)CN(C)C(=O)c2ccc(NS(C)(=O)=O)cc2OC[C@@H]1C	/	/	0
C[C@@H]1CN([C@H](C)CO)C(=O)c2cc(NC(=O)Nc3ccc(F)cc3)ccc2O[C@H]1CN(C)S(=O)(=O)c1cccs1	/	/	0
Cc1cc(Cl)c(C)c(S(=O)(=O)N2CCN(CC(=O)N3CCOCC3)CC2)c1Cl	90	+	0
Cc1ccc(-c2nc(NC(=O)CSc3nnc4scc(-c5ccccc5)n34)ns2)cc1	101	+	0
C=CCOC(=O)C(C#N)c1nc2ccccc2nc1N1CCN(c2ccccc2OC)CC1 (stereo not given)	93	i	/
CN(C)C(=O)c1ccc(-c2ccc3c(c2)[C@@H]2[C@@H](CCN2C(=O)C2CCCCC2)[C@@H](CO)N3C)cc1	/	/	0
Fc1ccc(Br)cc1C1C=C(c2ccc(Br)cc2)Nc2ncnn21 (stereo not given)	90	i	/
O=C(C[C@H]1CC[C@@H]2[C@H](COC[C@H](O)CN2C(=O)c2ccccc2)O1)Nc1ccc(-c2ccccc2)cc1	/	/	0
CCS(=O)(=O)N1CC(=O)N2[C@H](CO)[C@@H](c3ccc(-c4ccccc4F)cc3)[C@H]2C1	/	/	0
CCn1cc(C(=O)NN)c(=O)c2cc(F)c(N3CCCCC3)cc21	99	i	0
CO[C@H]1CN(C)C(=O)c2ccc(NC(=O)c3ccccc3)cc2OC[C@H](C)N(C(C)=O)C[C@H]1C	/	/	0
O=C(C[C@@H]1C[C@H]2c3cc(NC(=O)C4CCOCC4)ccc3O[C@H]2[C@@H](CO)O1)NCc1ccccc1	/	/	1
C[C@]12CCC(=O)CC1=CCC1C3CC=C(C#N)[C@@]3(C)CC[C@@]12O (stereo not given in full)	184	+	0
C[C@H](CO)N1C[C@H](C)[C@@H](CN(C)CC2CCCC2)Oc2cc(Br)ccc2S1(=O)=O	/	/	0
O=C(NCCCCNC(=O)c1ccc(Cl)s1)c1ccc(Cl)s1	91	i	/
Cc1ccc(S(=O)(=O)N2CCCCC2)cc1NC(=O)CSc1ncnc2ccccc12	97	i	/
COc1ccccc1Cn1c(=S)[nH]c2cc(C(=O)N3CCC(C(N)=O)CC3)ccc2c1=O	96	+	0
Cc1noc(C)c1NC(=O)Nc1cccc2c1O[C@H](CN(C)C)[C@@H](C)CN([C@H](C)CO)C2=O	/	/	-1
CCC(=O)Nc1ccc2c(c1)C(=O)N(C)C[C@H](OC)[C@@H](C)CN(C(=O)C1CC1)[C@@H](C)CO2	/	/	0
SMILES	ABCB6 inh 2	Myeloid diff MLP	Xi reactivation
COc1cccc(NC(=O)N(C)C[C@@H]2Oc3ncc(C#Cc4ccc(F)cc4)cc3C(=O)N([C@H](C)CO)C[C@H]2C)c1	/	/	1
CCn1c(SCCC(=O)O)nnc1-c1cccnc1	97	i	/
Cc1cccc(C2=N/C(=C\c3cccnc3)C(=O)O2)c1	68*	i	/
C=C1CCC[C@]2(C)C[C@H]3OC(=O)C(CN4CC(C)OC(C)C4)[C@H]3C[C@@H]12 (stereo not given in full)	99	i	0
COc1ccc(Br)cc1CNC(=O)CCCc1cn(C)c2ccccc12	97	+	0
CCCN1CCN(C(=S)Nc2ccc([N+](=O)[O-])cc2)CC1	97	+	0

Screening data from PubChem.
